Measurements from ChEMBL document CHEMBL2331277, “Design, synthesis and pharmacological evaluation of omeprazole-like agents with anti-inflammatory activity” (2013).

Key:
[1] = tested on: Rattus norvegicus; assay: Antiulcerogenic activity in pylorus ligation-induced gastric ulcer Sprague-Dawley rat model assessed as pH of gastric juice at 7.2 mg/kg, po for 3 days (Rvb =2.60 +/-0.55 ); assay type: functional
[2] = tested on: Rattus norvegicus; assay: Antiulcerogenic activity in pylorus ligation-induced gastric ulcer Sprague-Dawley rat model assessed as pH of gastric juice at 3.6 mg/kg, po for 3 days (Rvb =2.60 +/-0.55 ); assay type: functional
[3] = tested on: Rattus norvegicus; assay: Antiulcerogenic activity in pylorus ligation-induced gastric ulcer Sprague-Dawley rat model assessed as volume of gastric juice at 7.2 mg/kg, po for 3 days (Rvb =5.96 +/-0.80 ml ); assay type: functional
[4] = tested on: Rattus norvegicus; assay: Antiulcerogenic activity in pylorus ligation-induced gastric ulcer Sprague-Dawley rat model assessed as volume of gastric juice at 3.6 mg/kg, po for 3 days (Rvb =5.96 +/-0.80 ml ); assay type: functional
[5] = tested on: Rattus norvegicus; assay: Antiulcerogenic activity in pylorus ligation-induced gastric ulcer Sprague-Dawley rat model assessed as stomach peptic activity measuring tyrosine release for 4 hrs at 7.2 mg/kg, po for 3 days (Rvb =5.70 +/-2.40 ug/ml ); assay type: functional
Procedure, shortened: (§1)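 Pylorus-ligated rat model as above (3-day oral dosing, 3.6 or 7.2 mg/kg, 5 h ligation). Gastric juice sample (0.1 ml) was incubated with 2.9 ml acid hemoglobin substrate (2.5 g/100 ml, pH 2.2) for 30 min at 37 °C. Reaction was stopped with ice-cold 0.6 M TCA and centrifuged. Liberated amino acids were read by Lowry, expressed as µg tyrosine/ml.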

[6] = tested on: Rattus norvegicus; assay: Antiulcerogenic activity in pylorus ligation-induced gastric ulcer Sprague-Dawley rat model assessed as stomach peptic activity measuring tyrosine release for 4 hrs at 3.6 mg/kg, po for 3 days (Rvb =5.70 +/-2.40 ug/ml ); assay type: functional; procedure, shortened: as §1
[7] = tested on: Rattus norvegicus; assay: Antiulcerogenic activity in pylorus ligation-induced gastric ulcer Sprague-Dawley rat model assessed as stomach H+/K+-ATPase activity measuring Pi release per hour per mg protein at 7.2 mg/kg, po for 3 days (Rvb =11.44 +/-1.5 umol ); assay type: functional
[8] = tested on: Rattus norvegicus; assay: Antiulcerogenic activity in pylorus ligation-induced gastric ulcer Sprague-Dawley rat model assessed as stomach H+/K+-ATPase activity measuring Pi release per hour per mg protein at 3.6 mg/kg, po for 3 days (Rvb =11.44 +/-1.5 umol ); assay type: functional
[9] = tested on: Mus musculus; assay: Antiulcerogenic activity in ethanol-induced gastric ulcer Swiss albino mouse model assessed as inhibition of ulceration at 7.2 mg/kg administered intragastrically for 3 days relative to control; assay type: functional; settings: Stomach, po, 72 h, route intragastric
Procedure, shortened: (§2)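 Mice, n = 6 per group, given 3.6 or 7.2 mg/kg, omeprazole 3.6 mg/kg, or vehicle (0.25% w/v carboxymethyl cellulose) for 3 days. After a 24 h fast, 90% ethanol (10 ml/kg) was given intragastrically. Animals were killed 1 h later. Stomachs were opened along the greater curvature and lesion lengths measured under a microscope.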

[10] = tested on: Mus musculus; assay: Antiulcerogenic activity in ethanol-induced gastric ulcer Swiss albino mouse model assessed as inhibition of ulceration at 3.6 mg/kg administered intragastrically for 3 days relative to control; assay type: functional; settings: Stomach, po, 72 h, route intragastric; procedure, shortened: as §2
[11] = tested on: Mus musculus; assay: Antiulcerogenic activity in ethanol-induced gastric ulcer Swiss albino mouse model assessed as lesion length at 7.2 mg/kg administered intragastrically for 3 days; assay type: functional, Stomach; settings: route intragastric; procedure, shortened: as §2
[12] = tested on: Mus musculus; assay: Antiulcerogenic activity in ethanol-induced gastric ulcer Swiss albino mouse model assessed as lesion length at 3.6 mg/kg administered intragastrically for 3 days; assay type: functional, Stomach; settings: route intragastric; procedure, shortened: as §2
[13] = tested on: Rattus norvegicus; assay: Antiinflammatory activity against carrageenan-induced paw edema in Sprague-Dawley rat assessed as inhibition of paw volume at 30 mg/kg, po measured 180 mins post challenge by plethysmometer; assay type: functional; settings: 3 h
[14] = tested on: Rattus norvegicus; assay: Antiinflammatory activity against carrageenan-induced paw edema in Sprague-Dawley rat assessed as paw volume at 30 mg/kg, po measured 120 mins post challenge by plethysmometer (reference value: 1.13 +/- 0.04 ml); assay type: functional
[15] = tested on: Rattus norvegicus; assay: Antiinflammatory activity against carrageenan-induced paw edema in Sprague-Dawley rat assessed as paw volume at 30 mg/kg, po measured 60 mins post challenge by plethysmometer (reference value: 0.90 +/- 0.03 ml); assay type: functional
[16] = tested on: Rattus norvegicus; assay: Antiinflammatory activity against carrageenan-induced paw edema in Sprague-Dawley rat assessed as inhibition of paw volume at 20 mg/kg, po measured 180 mins post challenge by plethysmometer; assay type: functional; settings: 3 h
[17] = tested on: Rattus norvegicus; assay: Antiinflammatory activity against carrageenan-induced paw edema in Sprague-Dawley rat assessed as paw volume at 20 mg/kg, po measured 120 mins post challenge by plethysmometer (reference value: 1.13 +/- 0.04 ml); assay type: functional
[18] = tested on: Rattus norvegicus; assay: Antiinflammatory activity against carrageenan-induced paw edema in Sprague-Dawley rat assessed as paw volume at 20 mg/kg, po measured 60 mins post challenge by plethysmometer (reference value: 0.90 +/- 0.03 ml); assay type: functional
[19] = tested on: Rattus norvegicus; assay: Antiinflammatory activity against carrageenan-induced paw edema in Sprague-Dawley rat assessed as inhibition of paw volume at 10 mg/kg, po measured 180 mins post challenge by plethysmometer; assay type: functional; settings: 3 h
[20] = tested on: Rattus norvegicus; assay: Antiinflammatory activity against carrageenan-induced paw edema in Sprague-Dawley rat assessed as paw volume at 10 mg/kg, po measured 120 mins post challenge by plethysmometer (reference value: 1.13 +/- 0.04 ml); assay type: functional
[21] = tested on: Rattus norvegicus; assay: Antiinflammatory activity against carrageenan-induced paw edema in Sprague-Dawley rat assessed as paw volume at 10 mg/kg, po measured 60 mins post challenge by plethysmometer (reference value: 0.90 +/- 0.03 ml); assay type: functional
[22] = tested on: Rattus norvegicus; assay: Antiinflammatory activity against carrageenan-induced paw edema in po dosed Sprague-Dawley rat assessed as inhibition of paw volume measured 180 mins post challenge by plethysmometer; assay type: functional, organism-based

Row | Compound | pH [1] | pH [2] | Activity [3] [mL] | Activity [4] [mL] | Activity [5] [µg/mL] | Activity [6] [µg/mL] | Activity [7] [µmol] | Activity [8] [µmol] | inhibition in vivo at 7.2 mg/kg [9] [%] | inhibition in vivo at 3.6 mg/kg [10] [%] | Activity [12] [mm] | inhibition in vivo at 30 mg/kg [13] [%] | Activity [14] [mL] | Activity [15] [mL] | inhibition in vivo at 20 mg/kg [16] [%] | Activity [17] [mL] | Activity [18] [mL] | inhibition in vivo at 10 mg/kg [19] [%] | Activity [20] [mL] | Activity [21] [mL] | further results
1 | COc1ccnc(CNc2ccc3c(c2)nc(C)n3C[C@@H](O)[C@H]2O[C@H](O)[C@@H](O)[C@H]2O)c1OC | 4.73 | 4.53 | 2.39 | 2.56 | 4.54 | 4.79 | 6.34 | 6.88 | 73 | 61 | 49 | 72 | 0.38 | 0.41 | 62 | 0.4 | 0.44 | 41 | 0.52 | 0.53 | Activity [11]: 34 mm
2 | COc1ccc2[nH]c([S+]([O-])Cc3ncc(C)c(OC)c3C)nc2c1 (configuration not stated) [OMEPRAZOLE] | – | 4.26 | – | 2.64 | – | 4.92 | – | 7.1 | – | 68.3 | 40 | – | – | – | – | – | – | – | – | – | –
3 | Cc1nc2cc(NCc3ccccn3)ccc2n1C[C@@H](O)[C@H]1O[C@H](O)[C@@H](O)[C@H]1O | 4.41 | 4.04 | 2.3 | 2.4 | 4.44 | 4.72 | 6.02 | 6.91 | 54 | 46 | 68 | 52 | 0.64 | 0.63 | 47 | 0.69 | 0.68 | 8 | 0.89 | 0.69 | Activity [11]: 58 mm
4 | COc1c(C)cnc(CNc2ccc3[nH]c(C)nc3c2)c1C | – | – | – | – | – | – | – | – | – | – | – | 53 | 0.62 | 0.64 | 49 | 0.67 | 0.69 | 10 | 0.88 | 0.7 | –
5 | COc1ccnc(CNc2ccc3c(c2)nc(C)n3C[C@@H](O)[C@H]2O[C@H](O)[C@@H](O)[C@H]2O)c1C | 4.31 | 4.1 | 2.24 | 2.31 | 4.34 | 4.62 | 6 | 6.78 | 66.6 | 57.9 | 53 | 58 | 0.64 | 0.63 | 53 | 0.68 | 0.68 | 22 | 0.88 | 0.68 | Activity [11]: 42 mm
6 | COc1ccnc(CNc2ccc3[nH]c(C)nc3c2)c1C | – | – | – | – | – | – | – | – | – | – | – | 55 | 0.65 | 0.64 | 52 | 0.69 | 0.69 | 11 | 0.9 | 0.7 | –
7 | Cc1nc2cc(NCc3ccccn3)ccc2[nH]1 | – | – | – | – | – | – | – | – | – | – | – | 45 | 1.03 | 0.87 | 32 | 1.08 | 0.9 | 10 | 1.08 | 0.97 | –
8 | O=C([O-])Cc1ccccc1Nc1c(Cl)cccc1Cl.[Na+] [DICLOFENAC SODIUM] | – | – | – | – | – | – | – | – | – | – | – | – | – | – | 73 | 0.35 | 0.38 | – | – | – | –
9 | COc1ccnc(CNc2ccc3[nH]c(C)nc3c2)c1OC | 4.01 | 3.64 | 2.6 | 2.98 | 4.74 | 5.02 | 6.88 | 7.91 | 46.8 | 30 | 88 | 61 | 0.65 | 0.65 | 57 | 0.69 | 0.7 | 15 | 0.88 | 0.7 | Activity [11]: 67 mm; inhibition [22]: Dose-dependent effect
10 | COc1c(C)cnc(CNc2ccc3c(c2)nc(C)n3C[C@@H](O)[C@H]2O[C@H](O)[C@@H](O)[C@H]2O)c1C | 4.39 | 4.14 | 2.38 | 2.48 | 4.56 | 4.8 | 6.62 | 7.01 | 76.2 | 62.6 | 47 | 56 | 0.43 | 0.49 | 50 | 0.48 | 0.5 | 36 | 0.64 | 0.61 | Activity [11]: 30 mm
